In data set [1] the test system is NIH3T3. As to the kind of experiment: Cytotoxicity on 3T3 fibroblasts (3T3F) murine cell line (O.D.=0.131+/-0.014). Conditions: Mus musculus, read-out: TC50 (the source's name). It counts as functional.
Data set [2] in a line: Selectivity index (IC50/EC50) was determined in CEM-SS cells. The class given is functional. The method in brief: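 CEM-SS (T4 lymphocyte) cells infected with wild-type HIV-1 were scored for protection from virus-induced cell death. […] SI = IC50/EC50. An AZT-treated positive control was run in parallel under identical conditions.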
The target of data set [3] is T1, Human immunodeficiency virus type 1 reverse transcriptase (Human immunodeficiency virus 1, UniProt Q72547). Kind of data set: Inhibition of HIV-1 Mutant HIV-1 RT enzymes containing the single amino acid substitution […].
The subject of data set [4] is C8166. As to the kind of experiment: Synergistic antiviral activity of AZT (DDI) with the compound, against HIV-IIIB in C8166 cells. It counts as functional, cell-based. Conditions: Homo sapiens. In a few lines:
(§1)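 C8166 cells infected with HIV-IIIB and treated with compound combined with AZT (or DDI). Combination index calculated by the Chou-Talalay multiple drug effect analysis under both mutually exclusive and mutually nonexclusive assumptions.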

The species named for data set [5] is Homo sapiens. As to the kind of experiment: Cytotoxicity on normal human lymphocytes(HL) (O.D.=0.114+/-0.01). It counts as functional. The following applies: read-out: TC50 (the source's name).
Data set [6] has as its system CEM-SS. As to the kind of experiment: Concentration which results in 50% survival of uninfected untreated control CEM-SS cells (cytotoxicity of the compound). It counts as functional, cell-based. Conditions: Homo sapiens, read-out: IC50 (the source's name).
Data set [7] has as its system Daudi. As to the kind of experiment: Cytotoxicity on Daudi Human(DH) cell line (O.D.=0.129+/-0.018). The class given is functional. The following applies: read-out: TC50 (the source's name).
Data set [8] deals with Human immunodeficiency virus type 1 reverse transcriptase (Human immunodeficiency virus 1, UniProt Q72547, Y188L). As to the kind of experiment: Inhibition of HIV-1 Mutant HIV-1 RT enzymes containing the single amino acid substitution Y188L.
Data set [9] deals with C8166. Kind of data set: (§2) Concentration which results in 50% survival of uninfected untreated control C8166 cells (cytotoxicity of the compound). The class given is functional, cell-based. Conditions: Homo sapiens. The method in brief:
(§3)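 Toxicity in uninfected C8166 cells by MTT reduction to formazan, read spectrophotometrically.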

The target in data set [10] is T1, Human immunodeficiency virus type 1 reverse transcriptase. Kind of data set: Inhibition of HIV-1 wild-type RT.
In data set [11] the target is Human immunodeficiency virus type 1 reverse transcriptase (Human immunodeficiency virus 1, UniProt Q72547, K103N). Kind of data set: Inhibition of HIV-1 Mutant HIV-1 RT enzymes containing the single amino acid substitution K103N.
Data set [12] is filed under the species Mus musculus. As to the kind of experiment: Cytotoxicity on NSO murine cell line (O.D.=0.125+/-0.015). Conditions: read-out: TC50 (the source's name). It counts as functional.
Data set [13] in a line: Selectivity index (IC50/EC50) was determined in C8166 cells. The class given is functional.
In data set [14] the test system is C8166. As to the kind of experiment: Antiviral activity alone against HIV-IIIB in C8166 cells. It counts as functional, cell-based. The following applies: Homo sapiens. In a few lines: (§4)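 C8166 CD4+ T-cell line (HTLV-I genome, only tat expressed) acutely infected with lymphocytotropic HIV-1 IIIB. […] Read-out is HIV-p24 antigen in supernatants. AZT positive control was run at the same time. SI = IC50/EC50.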

Data set [15] has as its target Human immunodeficiency virus type 1 reverse transcriptase (Human immunodeficiency virus 1, UniProt Q72547, Y181I). Kind of data set: Inhibition of HIV-1 Mutant HIV-1 RT enzymes containing the single amino acid substitution Y181I.
Data set [16] relates to Human immunodeficiency virus 1. As to the kind of experiment: Concentration which produces a 50% survival of HIV-1 infected cells relative to uninfected control C8166 cells. It counts as functional, organism-based. The following applies: Human immunodeficiency virus 1, C8166.
Data set [17] concerns the target Human immunodeficiency virus type 1 reverse transcriptase (Human immunodeficiency virus 1, UniProt Q72547, V106A). As to the kind of experiment: Inhibition of HIV-1 Mutant HIV-1 RT enzymes containing the single amino acid substitution V106A.
The subject of data set [18] is CEM-SS. Kind of data set: Concentration which produces a 50% survival of HIV-1 infected cells relative to uninfected control CEM-SS cells (in vitro anti-HIV activity). The class given is functional, cell-based. Conditions: Homo sapiens. The method in brief:
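CEM-SS T4 lymphocytes infected with wild-type HIV-1. Protection from virus-induced cell death is scored against an AZT-treated positive control run under identical conditions. […] SI = IC50/EC50.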

For data set [19], the system named is C8166. Kind of data set: Synergistic antiviral activity with AZT (DDI), against HIV-IIIB in C8166 cells. It counts as functional, cell-based. Conditions: Homo sapiens. The method in brief: as §1
For data set [20], the system named is NIH3T3. As to the kind of experiment: Cytotoxicity against 3T3 fibroblasts (3T3F) murine cell line (O.D.=0.131+/-0.014). Conditions: Mus musculus, read-out: TC50 (the source's name). It counts as functional.
Data set [21] in a line: Subcutaneous absorption was determined fter subcutaneous administration of a dose of 20 mg/kg in mice. The class given is ADME, organism-based. Details: dose 20 mg/kg, route subcutaneous. The following applies: mouse, in vivo, sc. In a few lines:
(§5)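 Mice dosed at 20 mg/kg, either subcutaneously or orally; plasma drug level measured by HPLC with an internal standard; n = 3 per point. Cmax and tmax read from the concentration-time curves. Clearance assumes complete subcutaneous absorption. Elimination t1/2, Vd and AUC derived from plasma curves. Relative oral bioavailability computed as oral AUC over subcutaneous AUC.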

In data set [22] the test system is Human immunodeficiency virus 1. Kind of data set: Inhibition of HIV-1-p24 antigen production in monocyte-macrophages (cytotoxicity of the compound). It counts as organism-based. In a few lines:
(§6)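 Macrophages from adherent PBMC (10^6/mL, RPMI-1640 with 20% heat-inactivated FCS), 10^5 per well, >95% pure, infected with monocytotropic HTLV-III Ba-L. Antiviral activity read 14 days after infection. […] SI = IC50/EC50. AZT control run in parallel.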

Data set [23] relates to Mus musculus. As to the kind of experiment: Volume distribution was determined after subcutaneous administration of a dose of 20 mg/kg in mice. The class given is ADME, organism-based. Details: dose 20 mg/kg, route subcutaneous. Conditions: in vivo, sc. In a few lines:
as §5

For data set [24], the system named is Mus musculus. Kind of data set: Area under curve was determined after oral administration in mice. The class given is ADME, organism-based. Conditions: in vivo. In a few lines:
as §5

The subject of data set [25] is Mus musculus. Kind of data set: Area under curve was determined after subcutaneous administration of a dose of 20 mg/kg in mice. It counts as ADME, organism-based. Details: dose 20 mg/kg, route subcutaneous. The following applies: in vivo, sc. In a few lines:
as §5

Data set [26] concerns Daudi. As to the kind of experiment: Cytotoxicity against Daudi Human(DH) cell line (O.D.=0.129+/-0.018). Conditions: read-out: TC50 (the source's name). It counts as functional.
Data set [27] in a line: Cytotoxicity against normal human lymphocytes(HL) (O.D.=0.114+/-0.01). It counts as functional. Conditions: read-out: TC50 (the source's name).
The test system of data set [28] is C8166. Kind of data set: Synergistic antiviral activity with AZT (DDI), against HIV-IIIB in C8166 cells (combination index in association with DDI). It counts as functional, cell-based. The following applies: Homo sapiens. In a few lines: as §1
Data set [29] relates to C8166. As to the kind of experiment: Synergistic antiviral activity of AZT (DDI) with the compound, against HIV-IIIB in C8166 cells (combination index in association with DDI). It counts as functional, cell-based. The following applies: Homo sapiens. The method in brief:
as §1

Data set [30] is described as follows: Half life period was determined after subcutaneous administration of a dose of 20 mg/kg in mice. The class given is ADME, organism-based. Details: dose 20 mg/kg, route subcutaneous. Conditions: mouse, in vivo, sc. In a few lines:
as §5

Data set [31] is described as follows: Bioavailability was determined after subcutaneous administration of a dose of 20 mg/kg in mice. The class given is ADME, organism-based. Conditions: mouse, in vivo, po, in the assay text read “oral” for “subcutaneous”. In a few lines: as §5
Data set [32] can be described thus: Half life period was determined after oral administration in mice. It counts as ADME, organism-based. Conditions: mouse, in vivo. The method in brief: as §5
Data set [33] has as its system Human immunodeficiency virus 1. As to the kind of experiment: Inhibition of HIV-1-p24 antigen production in monocyte-macrophages (in vitro anti-HIV-1 activity). It counts as functional, organism-based. The method in brief: as §6
Data set [34] concerns NSO. As to the kind of experiment: Cytotoxicity against NSO murine cell line (O.D.=0.125+/-0.015). The following applies: Mus musculus, read-out: TC50 (the source's name). The class given is functional.
The subject of data set [35] is C8166. As to the kind of experiment: Concentration which produces a 50% survival of HIV-1 infected cells relative to uninfected control C8166 cell (in vitro anti-HIV activity). The class given is functional, cell-based. Conditions: Homo sapiens.
Data set [36] can be described thus: Selectivity index was determined in C8166 cells. It counts as functional. The method in brief: as §4
In data set [37] the test system is C8166. Described as §2. It counts as cell-based. Conditions: Homo sapiens. The method in brief: as §3

One may read the Ki as the equilibrium dissociation constant of an inhibitor or competing ligand from its target. Usually EC50 stands for the midpoint of the concentration-response curve. By IC50 is commonly meant the concentration needed to halve the response being measured. With `O=c1c2cccn2c2ncccc2n1CCNC(=S)Nc1ccc(Br)cn1`, the CC50 in data set [1] was 690000 nM; in data set [5] it was 680000 nM; in data set [6], more than 2000 nM; in data set [7], 690000 nM; in data set [12], 700000 nM. Moreover, the SI is listed as more than 380 in [2] and 89 in data set [13]. Moreover, the Ki was 95 nM in [3]; 130 nM in [8]; 9 nM in data set [10]; 250 nM in data set [11]; 400 nM in [15]; 50 nM in data set [17]. In addition, the EC50 in data set [4] was 15 nM; in [14] it was 124 nM; in data set [16], 124 nM; in data set [18], 5.2 nM; in data set [19], 50 nM. Moreover, half-maximal inhibition in data set [9] (IC50) required 11000 nM.

Take `Cc1cc2nc(OCCNC(=S)Nc3ccc(Br)cn3)c3cccn3c2cc1C`: the Ki in data set [3] was 500 nM; in data set [8], 1500 nM; in [10], 220 nM; in data set [11] it was 450 nM; in data set [15] it was 660 nM; in [17] it was 150 nM.

On to `O=c1c2cccn2c2c(F)cc(F)cc2n1CCNC(=S)Nc1ccc(Br)cn1`, for which the Ki was found to be 100 nM in data set [3]; 450 nM in [8]; 22 nM in [10]; 1600 nM in data set [15]; 30 nM in data set [17].

The Tmax is the time at which the peak concentration occurs. A word on the half-life: it is the time needed for the level to fall by half in the phase considered. A word on the bioavailability: it is dose-corrected exposure relative to a reference, in per cent. Read a low bioavailability as little systemic uptake. Turning to `O=C(NNc1nc2ccccc2n2cccc12)c1cnccn1`, the CC50 in data set [20] came out at 880000 nM; in data set [26] it was 860000 nM; in [27], 870000 nM; in data set [34], 870000 nM. In addition, the Tmax in data set [21] is 2 h. Besides, the IC50 stood at 25000 nM in [22] and 18000 nM in [9]. For the same compound, the Ki in [3] was found to be 300 nM; in [8] it was 1800 nM; in [10], 190 nM; in data set [15], 2500 nM; in [17], 800 nM. Besides, the Vd in data set [23] came out at 3 L/kg. In addition, the AUC was 21.7 nM hr-1 ml-1 in data set [24] and 48.7 nM hr-1 ml-1 in [25]. The EC50 came out at 140 nM in [28]; 98 nM in data set [29]; 450 nM in [14]; 200 nM in data set [33]; 400 nM in [35]. Moreover, the figures for the half-life in [30] and in [32] were 1.5 h and 1.4 h, respectively. Further, in data set [31], the bioavailability is 45%.

As for `CC(C)=CCN1Cc2c(Cl)ccc3[nH]c(=S)n(c23)C[C@@H]1C` [TIVIRAPINE], the SI in [36] stood at 1670. Further, the IC50 in data set [37] stood at 50000 nM. This compound had a half-maximal effective concentration (EC50) in [16] of 30 nM.

For the compound `S=C(NNc1nc2ccccc2n2cccc12)Nc1ccc(Br)cn1`, the Ki in data set [10] is 1900 nM.

For the origin of these results see ChEMBL document CHEMBL1134834, “Quinoxalinylethylpyridylthioureas (QXPTs) as potent non-nucleoside HIV-1 reverse transcriptase (RT) inhibitors. Further SAR studies and identification of a novel orally bioavailable hydrazine-based antiviral agent” (J Med Chem, 2001).
